# Data from ChEMBL document CHEMBL1152788, “Naphthylisopropylamine and N-benzylamphetamine derivatives as monoamine oxidase inhibitors” (Bioorg Med Chem, 2009).
# Where a name gives a salt, the structure may show the parent alone.
# How the values were obtained:
# [1] = target: T1, Amine oxidase [flavin-containing] A (Rattus norvegicus, UniProt P21396); experiment: Inhibition of MAOA in rat brain mitochondria
# T1 sequence (P21396 whole entry): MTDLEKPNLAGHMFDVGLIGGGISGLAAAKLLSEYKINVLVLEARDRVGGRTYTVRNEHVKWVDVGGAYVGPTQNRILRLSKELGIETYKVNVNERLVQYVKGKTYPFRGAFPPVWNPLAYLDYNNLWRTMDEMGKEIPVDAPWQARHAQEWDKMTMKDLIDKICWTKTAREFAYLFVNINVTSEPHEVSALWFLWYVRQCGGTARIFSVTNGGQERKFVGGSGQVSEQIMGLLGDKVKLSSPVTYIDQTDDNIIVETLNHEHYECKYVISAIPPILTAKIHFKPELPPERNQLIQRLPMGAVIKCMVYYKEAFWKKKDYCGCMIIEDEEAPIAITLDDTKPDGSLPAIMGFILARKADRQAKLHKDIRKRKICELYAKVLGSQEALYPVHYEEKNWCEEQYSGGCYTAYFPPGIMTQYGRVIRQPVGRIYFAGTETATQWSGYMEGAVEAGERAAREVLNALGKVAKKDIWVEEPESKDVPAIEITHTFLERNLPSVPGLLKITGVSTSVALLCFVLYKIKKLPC
# Outline: (§1)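 Substrate is 5-HT for MAO-A and DMAPEA for MAO-B. Substrates and their metabolites are measured by HPLC with electrochemical detection. Percent inhibition is taken against enzyme treated the same way without inhibitor and plotted against −log inhibitor concentration to give IC50. Runs are at least two independent experiments, each in triplicate. Ki is from IC50 by Cheng–Prusoff, using the substrate's Km.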
# [2] = target: T2, Amine oxidase [flavin-containing] B (Rattus norvegicus, UniProt P19643); experiment: Inhibition of MAOB in rat brain mitochondria; outline: as §1
# T2 sequence (P19643 whole entry): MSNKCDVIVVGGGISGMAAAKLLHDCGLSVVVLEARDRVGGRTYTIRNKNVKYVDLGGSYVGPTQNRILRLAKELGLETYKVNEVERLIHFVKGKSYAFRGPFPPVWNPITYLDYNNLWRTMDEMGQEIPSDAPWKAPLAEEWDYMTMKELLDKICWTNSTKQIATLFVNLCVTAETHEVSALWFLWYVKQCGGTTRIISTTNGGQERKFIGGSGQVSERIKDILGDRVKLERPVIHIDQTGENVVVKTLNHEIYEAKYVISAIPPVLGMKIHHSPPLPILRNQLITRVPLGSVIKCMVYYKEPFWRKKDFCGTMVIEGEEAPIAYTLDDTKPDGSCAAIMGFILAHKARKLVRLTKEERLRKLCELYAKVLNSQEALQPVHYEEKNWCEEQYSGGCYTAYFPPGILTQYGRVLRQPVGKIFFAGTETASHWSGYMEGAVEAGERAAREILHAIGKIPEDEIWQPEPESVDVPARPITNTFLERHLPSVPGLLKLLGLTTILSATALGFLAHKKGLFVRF
Compound,Ki [1],Ki [2]
CCCCOc1ccc2cc(CC(C)N)ccc2c1 (stereo unspecified),1.53 µM,–
COc1ccc2cc(CC(C)N)ccc2c1 (stereo unspecified),0.18 µM,16.3 µM
CSc1ccc(CC(C)N)cc1 (stereo unspecified) [4-METHYLTHIOAMPHETAMINE],0.25 µM,–
CCCOc1ccc(CC(C)N)cc1 (stereo unspecified),0.13 µM,> 100 µM
CSc1ccc(CC(C)NCc2ccccc2)cc1 (stereo unspecified),> 100 µM,> 100 µM
CCOc1ccc2cc(CC(C)N)ccc2c1 (stereo unspecified),0.45 µM,13.6 µM
CCCCOc1ccc2cc(CC(C)NCc3ccccc3)ccc2c1 (stereo unspecified),14.5 µM,22.2 µM
COc1ccc(CNC(C)Cc2ccc(SC)cc2)cc1 (stereo unspecified),> 100 µM,–
CCOc1ccc(CC(C)N)cc1 (stereo unspecified),0.22 µM,> 100 µM
CC(N)Cc1ccccc1 (stereo unspecified) [AMPHETAMINE SULFATE],12.2 µM,–
COc1ccc(CC(C)N)cc1 (stereo unspecified) [PARA-METHOXYAMPHETAMINE],0.25 µM,–
CSc1ccc(CC(C)NCc2ccc(O)cc2)cc1 (stereo unspecified),> 100 µM,> 100 µM
CSc1ccc2cc(CC(C)N)ccc2c1 (stereo unspecified),0.5 µM,–
CC(N)Cc1cccc2ccccc12 (stereo unspecified),5.63 µM,> 100 µM
CCCOc1ccc2cc(CC(C)N)ccc2c1 (stereo unspecified),0.68 µM,13.5 µM
CC(N)Cc1ccc(OCc2ccccc2)cc1 (stereo unspecified),3.42 µM,0.71 µM
CSc1ccc(CC(C)NCc2ccc(OCc3ccccc3)cc2)cc1 (stereo unspecified),> 100 µM,–
CC(N)Cc1ccc2cc(OCc3ccccc3)ccc2c1 (stereo unspecified),3.78 µM,2.56 µM
COc1ccc2cc(CC(C)NCc3ccccc3)ccc2c1 (stereo unspecified),6.93 µM,24.7 µM
CCCCOc1ccc(CNC(C)Cc2ccc(SC)cc2)cc1 (stereo unspecified),90 µM,–
CC(N)Cc1ccc2ccccc2c1 (stereo unspecified),0.42 µM,> 100 µM
CCCCOc1ccc(CC(C)N)cc1 (stereo unspecified),0.32 µM,> 100 µM
